Compound activity as filed in PubChem.
STAT3 activator = IL-6 driven STAT3 reporter potentiators, primary screen, U3A cells, luciferase, luminescence, MLSCN library. IL-6 STAT3-luciferase reporter; 100% = signal with IL-6 EC80 alone. activation (% of control), % at 5.6 µM. 190,000 compounds, 0.91% hits. AID 871, 2007;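 active means activation above the screen-wide mean of compound activation plus 3 SD, cut at about 130% in these data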
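Material: STAT1-lacking human U3A cells, STAT3 luciferase reporter | Benchmarks: IL-6-only wells as 100% reference | Probe or stimulus: IL-6 (33 ng/mL) | Timing: Compound 1 h, then IL-6 6 h at 37 °C | Detection: Luminescence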
KCC2 mod = KCC2 cotransporter modulators, thallium flux, primary screen, cell-based, HEK293 KCC2, FluoZin-2 fluorescence, MLSMR. Solute carrier family 12 member 5 (Homo sapiens), Q9H2X9. 190,000 compounds, 2.2% hits. KCC2 cells, thallium flux FluoZin-2 fluorescence. B-score of Tl+ flux slope (higher = more flux/activation; lower = inhibition) at 10 µM. AID 1456, 2008;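 active means thallium flux slope and its plate-corrected score both differing from the plate sample mean at a set confidence after two filtering rounds, in either direction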;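 further: slope of fluorescence scaled to starting intensity during 10 to 20 s after thallium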
Target sequence (Q9H2X9 whole entry, looked up): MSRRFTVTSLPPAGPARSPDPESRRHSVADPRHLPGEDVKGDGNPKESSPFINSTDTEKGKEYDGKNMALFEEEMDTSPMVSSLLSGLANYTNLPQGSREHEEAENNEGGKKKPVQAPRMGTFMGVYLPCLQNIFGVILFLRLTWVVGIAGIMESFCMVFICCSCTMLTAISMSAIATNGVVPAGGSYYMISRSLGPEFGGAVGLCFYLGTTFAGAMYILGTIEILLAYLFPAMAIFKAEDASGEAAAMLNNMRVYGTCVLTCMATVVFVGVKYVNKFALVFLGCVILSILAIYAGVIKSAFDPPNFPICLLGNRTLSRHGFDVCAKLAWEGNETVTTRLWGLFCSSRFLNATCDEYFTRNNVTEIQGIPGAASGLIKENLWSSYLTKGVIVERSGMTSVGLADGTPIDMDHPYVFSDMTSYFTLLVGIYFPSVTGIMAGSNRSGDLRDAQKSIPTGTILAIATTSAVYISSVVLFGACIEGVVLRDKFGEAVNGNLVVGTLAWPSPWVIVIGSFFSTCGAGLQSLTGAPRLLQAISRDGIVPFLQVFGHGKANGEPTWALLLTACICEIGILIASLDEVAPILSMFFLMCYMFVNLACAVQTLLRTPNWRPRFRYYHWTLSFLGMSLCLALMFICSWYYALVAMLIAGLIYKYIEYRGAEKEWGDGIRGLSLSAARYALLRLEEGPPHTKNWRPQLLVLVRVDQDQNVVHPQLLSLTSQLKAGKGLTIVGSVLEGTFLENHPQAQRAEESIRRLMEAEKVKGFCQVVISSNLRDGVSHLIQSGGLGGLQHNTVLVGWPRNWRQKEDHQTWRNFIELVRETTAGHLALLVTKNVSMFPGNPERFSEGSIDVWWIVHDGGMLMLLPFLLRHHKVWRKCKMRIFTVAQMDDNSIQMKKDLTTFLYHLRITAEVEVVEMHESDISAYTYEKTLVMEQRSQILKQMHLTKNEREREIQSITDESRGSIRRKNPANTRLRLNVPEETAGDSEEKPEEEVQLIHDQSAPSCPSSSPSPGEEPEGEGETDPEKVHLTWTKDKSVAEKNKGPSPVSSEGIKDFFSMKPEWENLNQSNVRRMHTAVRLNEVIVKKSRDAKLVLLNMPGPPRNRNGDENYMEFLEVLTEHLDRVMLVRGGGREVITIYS
STAT1 activator = STAT1 signaling activators, primary screen, cell-based, HTS, luciferase reporter; AID 932, 2007; activation (% of control), % at 5.5 µM; NIH 3T3 STAT1-luciferase reporter, IFN-gamma, luminescence; 100% = IFN-gamma alone, no compound; 200,000 compounds, 2.6% hits;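 active means activation above the screen-wide mean activation plus 3 SD, cut at about 130% in these data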
HSV replic up = enhancers of HSV replication in host cells, fold increase, host cell viability; HSV replication augmentation in cells; maximum fold increase; 220,000 compounds, 0.005% hits; AID 1956, 2009; in the data active means maximum fold increase above about 1.5; tested in PC3 cells
STAT3 blocker = IL-6 driven STAT3 reporter inhibitors, primary screen, U3A cells, luciferase, luminescence, MLSCN library; IL-6 STAT3-luciferase reporter; host cell line lacks STAT1; inhibition, % at 5.5 µM; 190,000 compounds, 0.89% hits;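 active means inhibition above the mean inhibition across all screened compounds plus 3 SD, cut at about 44% in these data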
STAT1 blocker = STAT1 signaling inhibitors, primary screen, cell-based, HTS, luciferase reporter; inhibition, % at 5.5 µM; 200,000 compounds, 0.35% hits; NIH 3T3 STAT1-luciferase reporter, IFN-gamma, luminescence; AID 920, 2007;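 active means inhibition above a set limit, the mean inhibition across all tested compounds plus 3 SD, cut at about 34% in these data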
A number is an active result. The list is not random: actives were taken first. Their share in the collection is about 5.5%.

For Clc1ccccc1-c1csc(Nc2cccnc2)n1 the results were KCC2 mod inactive and HSV replic up inactive.
For Cn1cc(CNCc2ccc(OC(F)(F)F)cc2)c(-c2ccc3c(c2)OCCO3)n1 the results were STAT3 activator inactive, KCC2 mod inactive, STAT1 activator inactive, HSV replic up inactive, STAT3 blocker 56.3 and STAT1 blocker inactive.
CCn1c(C)nc2cc(C(=O)OC)ccc21 was read as STAT3 activator inactive, KCC2 mod inactive, STAT1 activator inactive, HSV replic up inactive, STAT3 blocker inactive and STAT1 blocker inactive.
C=CCn1c(COc2ccccc2)nnc1SC(C)C(=O)N/N=C/c1cc(Cl)ccc1O (stereo unspecified) was read as STAT3 activator inactive, KCC2 mod inactive, STAT1 activator inactive, HSV replic up inactive, STAT3 blocker inactive and STAT1 blocker inactive.
Screening COc1ccc2c(=O)c(-c3ccc(OC)c(OC)c3)coc2c1 returned KCC2 mod inactive, STAT1 activator inactive, HSV replic up inactive and STAT1 blocker inactive.
Screening O=c1c(C=NCc2cccnc2)c(C(F)(F)F)[nH]n1-c1nc2ccccc2s1 returned STAT3 activator inactive, KCC2 mod inactive, STAT1 activator inactive, HSV replic up inactive, STAT3 blocker 55.6 and STAT1 blocker 37.6.
For COC(=O)CCCCC(=O)C1C(=O)CC(C)(C)C(C(=O)OC)C1=O (stereo unspecified) the results were STAT3 activator inactive, KCC2 mod inactive, STAT1 activator inactive, HSV replic up inactive, STAT3 blocker inactive and STAT1 blocker inactive.
For COc1cc(NC(=O)C/C(C)=N/NC(=O)c2cccs2)c(OC)cc1Cl the results were STAT3 activator inactive, STAT1 activator 139, HSV replic up inactive, STAT3 blocker inactive and STAT1 blocker inactive.
COc1cc(OC)cc(-c2cc3nc(C)cc(N4CCN(C(=O)c5ccco5)CC4)n3n2)c1 was read as STAT3 activator inactive, KCC2 mod inactive, STAT1 activator inactive, STAT3 blocker inactive and STAT1 blocker inactive.
For CCn1nccc1C(=O)Nc1ccc(Cl)cn1 the results were STAT3 activator inactive, KCC2 mod inactive, STAT1 activator inactive, HSV replic up inactive, STAT3 blocker inactive and STAT1 blocker inactive.
`CC(C)C1COC(c2cccc3ccccc23)=N1` (stereo unspecified) gave STAT3 activator inactive, KCC2 mod inactive, STAT1 activator 143, HSV replic up inactive, STAT3 blocker inactive and STAT1 blocker inactive.
`c1ccc(CSc2ncn(-c3ccccc3)n2)cc1` gave STAT3 activator inactive, KCC2 mod inactive, STAT1 activator 144, HSV replic up inactive, STAT3 blocker inactive and STAT1 blocker inactive.
`Cc1n[nH]c(C)c1CCCOc1ccccc1` gave STAT3 activator inactive, STAT1 activator inactive, HSV replic up inactive, STAT3 blocker inactive and STAT1 blocker inactive.
`COc1cccc(Cl)c1NC(=O)N1CCc2c([nH]c3ccccc23)C1C(F)(F)F` (stereo unspecified) gave KCC2 mod inactive and HSV replic up inactive.
`Cc1cccc(-c2cc3nc4c(c(N5CCOCC5)n3n2)CCCC4)c1` gave STAT3 activator inactive, KCC2 mod inactive, STAT1 activator inactive, HSV replic up inactive, STAT3 blocker inactive and STAT1 blocker inactive.
`CCOC(=O)c1csc(NC(=O)c2ccccc2)n1` gave STAT3 activator inactive, KCC2 mod inactive, STAT1 activator 136.1, HSV replic up inactive, STAT3 blocker inactive and STAT1 blocker inactive.
Screening COc1ccc(C(c2c[nH]c3ccccc23)c2c[nH]c3ccccc23)cc1O returned STAT3 activator 191.9, STAT1 activator inactive, HSV replic up inactive, STAT3 blocker inactive and STAT1 blocker inactive.
Cc1nc2cc(NC(=O)NCCC3=CCCCC3)ccc2o1 was read as STAT3 activator inactive, KCC2 mod inactive, STAT1 activator 131.5, HSV replic up inactive, STAT3 blocker inactive and STAT1 blocker inactive.
Screening O=C(NC(=S)NCCC1=CCCCC1)c1cncc(Br)c1 returned STAT3 activator inactive, KCC2 mod 14.9, STAT1 activator inactive, HSV replic up inactive, STAT3 blocker inactive and STAT1 blocker inactive.
For Cc1nc(-c2ccc(Cl)cc2)sc1C(=O)O the results were STAT3 activator inactive, KCC2 mod inactive, STAT1 activator 138.0, HSV replic up inactive, STAT3 blocker inactive and STAT1 blocker inactive.
`CCCn1c(SC(C(=O)Nc2cc(C)ccc2OC)c2ccccc2)nc2ccccc2c1=O` (stereo unspecified) gave STAT3 activator inactive, KCC2 mod 14, STAT1 activator inactive, HSV replic up inactive, STAT3 blocker inactive and STAT1 blocker inactive.
CCOC(=O)c1cc(C)n(Cc2ccc(OCC)c(OC)c2)c1C was read as STAT3 activator inactive, KCC2 mod inactive, STAT1 activator inactive, HSV replic up inactive, STAT3 blocker inactive and STAT1 blocker inactive.
Screening O=[N+]([O-])c1ccc(C(=Nc2cccc3ccccc23)N2CCOCC2)cc1 returned STAT3 activator inactive, STAT1 activator inactive, HSV replic up inactive, STAT3 blocker inactive and STAT1 blocker inactive.
`COc1ccc(N=C2SC(C(=O)Nc3ccc(OC)cc3)CC(=O)N2CCN2CCOCC2)cc1` (stereo unspecified) gave STAT3 activator inactive, KCC2 mod inactive, STAT1 activator inactive, HSV replic up inactive, STAT3 blocker inactive and STAT1 blocker inactive.
CCN(CC)Cc1c(NC(=O)c2ccccc2)sc(C)c1C was read as STAT3 activator inactive, KCC2 mod inactive, STAT1 activator 134.2, HSV replic up inactive, STAT3 blocker inactive and STAT1 blocker inactive.
Screening Cc1ccc(NC(=S)/N=C(\N)Nc2nc(C)c3cc(C)c(C)cc3n2)cc1C returned STAT3 activator inactive, KCC2 mod inactive, STAT1 activator inactive, HSV replic up inactive, STAT3 blocker inactive and STAT1 blocker inactive.
`CC(C)(C)c1ccc(S(=O)(=O)CCc2ccccn2)cc1` gave STAT3 activator inactive, KCC2 mod inactive, STAT1 activator 129, HSV replic up inactive, STAT3 blocker inactive and STAT1 blocker inactive.
CC(C)CC(NC(=O)C(NC(=O)C1OC2OC(C)(C)OC2C2OC(C)(C)OC12)C(C)C)C(=O)O (stereo unspecified) was read as STAT3 activator inactive, STAT1 activator inactive, HSV replic up inactive, STAT3 blocker inactive and STAT1 blocker inactive.
For CCOc1ccc(NC(=O)CSc2nc3c([nH]c4ccccc43)c(=O)n2C)cc1 the results were STAT3 activator 134, KCC2 mod inactive, STAT1 activator inactive, HSV replic up inactive, STAT3 blocker inactive and STAT1 blocker inactive.
CCOC(=O)c1cc2sccc2n1CC(=O)c1ccc2c(c1)OCCO2 was read as STAT3 activator inactive, KCC2 mod inactive, STAT1 activator inactive, HSV replic up inactive, STAT3 blocker inactive and STAT1 blocker inactive.
Cc1ccsc1/C=N/NC(=O)c1ccccn1 was read as STAT3 activator inactive, KCC2 mod inactive, STAT1 activator 148, HSV replic up inactive, STAT3 blocker inactive and STAT1 blocker inactive.
For COc1cccc(N2CCN(c3ncnc4c3[nH]c3ccc(F)cc34)CC2C)c1 (stereo unspecified) the results were STAT3 activator inactive, KCC2 mod inactive, STAT1 activator inactive, HSV replic up inactive, STAT3 blocker 75.1 and STAT1 blocker 67.7.
